From ChEMBL document CHEMBL3259807, “Structure-activity relationships of pyrazole derivatives as potential therapeutics for immune thrombocytopenias” (Bioorg Med Chem, 2014)

What was measured:
PBMC [1] = assay: Inhibition of human PBMC-induced phagocytosis of antibody-opsonized RBC at 5 uM incubated for 1 hr prior to RBC addition measured after 2 hrs by phase-contrast microscopy; type: functional
Method in brief: (§1)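 Ficoll-isolated human PBMC cultured overnight (10% FBS, 37 °C, 5% CO2). 7×10^5 cells adhered 1 h on chamber slides, then non-adherent cells removed. Compound or IVIg was added for 1 h, media aspirated, and anti-D-opsonized human R2R2 RBCs added for 2 h. Slides were methanol-fixed and read by phase-contrast, counting ≥100 monocytes for the phagocytosis index. Results are normalized to vehicle (100% phagocytosis). Screen at 5 µM; titration 0.5–100 µM.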

PBMC [2] = assay: Induction of apoptosis in human PBMC assessed as apoptotic index at 10 uM after 1 hr by Annexin V/propidium iodide staining-based FACS analysis relative to IVIg; type: cell-based; details: in the assay text read “relative to vehicle” for “relative to IVIg”
Method in brief: (§2)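 Ficoll-isolated human PBMC cultured overnight in 10% FBS medium, 37 °C, 5% CO2. After 1 h adherence, non-adherent cells removed, and the rest were exposed to compound at 10 and 100 µM for 1 h. Cells were then scraped and stained with Annexin V-APC plus PI (1 µg/mL) for flow cytometry. AI = fold increase in % apoptotic cells (Annexin V+ and Annexin V+/PI+) over vehicle.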

[3] = Acidic dissociation constant, pKa of the compound at 10 mM; type: physicochemical
[4] = Distribution coefficient, log D of the compound at 10 mM at pH 7.4 by pH-metric method; type: physicochemical; details: octanol/water
[5] = Basic dissociation constant, pKa of the compound at 10 mM; type: physicochemical
PBMC [6] = assay: Induction of apoptosis in human PBMC assessed as apoptotic index at 100 uM after 1 hr by Annexin V/propidium iodide staining-based FACS analysis relative to IVIg; type: cell-based; details: in the assay text read “relative to vehicle” for “relative to IVIg”; method in brief: as §2
PBMC [7] = assay: Inhibition of human PBMC-induced phagocytosis of antibody-opsonized RBC incubated for 1 hr prior to RBC addition measured after 2 hrs by phase-contrast microscopy; type: functional, cell-based; method in brief: as §1

**Q.** Which inhibition at 5 µM (PBMC [1]) does the source give for `Cc1nn(-c2ccccc2)c(S)c1C(=O)c1ccccc1` here?
**A.** The inhibition at 5 µM was 0%.

**Q.** What about the Ratio (PBMC [2]) of the same compound?
**A.** The Ratio was 2.

**Q.** And the pKa at 10000 µM [3]?
**A.** The pKa at 10000 µM was 10.3.

**Q.** What about the logD at 10000 µM [4] of the same compound?
**A.** The logD at 10000 µM was -0.3.

**Q.** What about the pKa at 10000 µM [5] of the same compound?
**A.** The pKa at 10000 µM was 2.9.

**Q.** What about the Ratio (PBMC [6]) of the same compound?
**A.** Its Ratio is 1.6.

**Q.** What does the source list for `Cc1nn(-c2ccccc2)c(SSc2c(C(=O)c3ccccc3)c(C)nn2-c2ccccc2)c1C(=O)c1ccccc1`?
**A.** inhibition at 5 µM (PBMC [1]): 32%; Ratio (PBMC [2]): 0.8; logD at 10000 µM [4]: 8; pKa at 10000 µM [5]: 3.2; Ratio (PBMC [6]): 1

**Q.** Which inhibition at 5 µM (PBMC [1]) does the source give for `Cc1cc(SSc2cc(C)nn2-c2ccccc2)n(-c2ccccc2)n1` here?
**A.** Its inhibition at 5 µM is 45%.

**Q.** And the Ratio (PBMC [2])?
**A.** The Ratio was 1.

**Q.** What about the logD at 10000 µM [4] of the same compound?
**A.** The logD at 10000 µM was 3.2.

**Q.** And the pKa at 10000 µM [5]?
**A.** Its pKa at 10000 µM is 4.8.

**Q.** What about the Ratio (PBMC [6]) of the same compound?
**A.** Its Ratio is 5.4.

**Q.** For `Cc1cc(CCc2cc(C)nn2-c2ccccc2)n(-c2ccccc2)n1`, which inhibition at 5 µM (PBMC [1]) is on record?
**A.** The inhibition at 5 µM was 14%.

**Q.** And the Ratio (PBMC [2])?
**A.** The Ratio was 1.

**Q.** And the logD at 10000 µM [4]?
**A.** Its logD at 10000 µM is 1.3.

**Q.** And the pKa at 10000 µM [5]?
**A.** Its pKa at 10000 µM is 2.5.

**Q.** And the Ratio (PBMC [6])?
**A.** The Ratio was 0.9.

**Q.** Which results are given for `Cc1cc(COc2cc(C)nn2-c2ccccc2)n(-c2ccccc2)n1`?
**A.** inhibition at 5 µM (PBMC [1]): 16%; Ratio (PBMC [2]): 1.1; logD at 10000 µM [4]: 2.2; pKa at 10000 µM [5]: 2.7; Ratio (PBMC [6]): 0.9

**Q.** Which inhibition at 5 µM (PBMC [1]) does the source give for `Cc1cc(CNCc2cc(C)nn2-c2ccccc2)n(-c2ccccc2)n1` here?
**A.** Its inhibition at 5 µM is 20%.

**Q.** What about the Ratio (PBMC [2]) of the same compound?
**A.** Its Ratio is 1.1.

**Q.** What about the logD at 10000 µM [4] of the same compound?
**A.** The logD at 10000 µM was 5.

**Q.** What about the pKa at 10000 µM [5] of the same compound?
**A.** The pKa at 10000 µM was 2.2.

**Q.** What about the Ratio (PBMC [6]) of the same compound?
**A.** Its Ratio is 0.9.

**Q.** For `Cc1cc(OCCOc2cc(C)nn2-c2ccccc2)n(-c2ccccc2)n1`, which inhibition at 5 µM (PBMC [1]) is on record?
**A.** The inhibition at 5 µM was 4%.

**Q.** What about the Ratio (PBMC [2]) of the same compound?
**A.** The Ratio was 1.

**Q.** What about the logD at 10000 µM [4] of the same compound?
**A.** The logD at 10000 µM was -1.6.

**Q.** What about the pKa at 10000 µM [5] of the same compound?
**A.** The pKa at 10000 µM was 2.2.

**Q.** And the Ratio (PBMC [6])?
**A.** Its Ratio is 1.

**Q.** Which results are given for `Cc1cc(Oc2c(N)c(C)nn2-c2ccccc2)n(-c2ccccc2)n1`?
**A.** inhibition at 5 µM (PBMC [1]): 2%; Ratio (PBMC [2]): 1.2; logD at 10000 µM [4]: 4; pKa at 10000 µM [5]: 3.4; Ratio (PBMC [6]): 1

**Q.** Which results are given for `Cc1cc(COc2cc(C)nn2-c2ccc([N+](=O)[O-])cc2)n(-c2ccccc2)n1`?
**A.** inhibition at 5 µM (PBMC [1]): 16%; Ratio (PBMC [2]): 0.8; logD at 10000 µM [4]: 3.7; pKa at 10000 µM [5]: 2; Ratio (PBMC [6]): 0.8

**Q.** What does the source list for `Cc1cc(COc2cc(C)nn2-c2ccccc2)n(Cc2ccccc2)n1`?
**A.** inhibition at 5 µM (PBMC [1]): 0%; Ratio (PBMC [2]): 1.1; logD at 10000 µM [4]: 5.3; pKa at 10000 µM [5]: 2.1; Ratio (PBMC [6]): 1

**Q.** Which results are given for `Cc1cc(OCc2cc(C)nn2-c2ccccc2)n(CC2CCCCC2)n1`?
**A.** inhibition at 5 µM (PBMC [1]): 45%; Ratio (PBMC [2]): 1; logD at 10000 µM [4]: 4.3; pKa at 10000 µM [5]: 3.6; Ratio (PBMC [6]): 1.1

**Q.** Which inhibition at 5 µM (PBMC [1]) does the source give for `Cc1cc(COc2cc(C)nn2C2CCCC2)n(-c2ccccc2)n1` here?
**A.** The inhibition at 5 µM was 17%.

**Q.** What about the Ratio (PBMC [2]) of the same compound?
**A.** The Ratio was 0.9.

**Q.** What about the logD at 10000 µM [4] of the same compound?
**A.** Its logD at 10000 µM is 1.7.

**Q.** And the pKa at 10000 µM [5]?
**A.** The pKa at 10000 µM was 2.7.

**Q.** What about the Ratio (PBMC [6]) of the same compound?
**A.** The Ratio was 1.2.

**Q.** Which results are given for `Cc1cc(OCc2cc(C)nn2-c2ccccc2)n(CCN)n1`?
**A.** inhibition at 5 µM (PBMC [1]): 33%; Ratio (PBMC [2]): 1.1; logD at 10000 µM [4]: 5; pKa at 10000 µM [5]: 2.5; Ratio (PBMC [6]): 1

**Q.** Which inhibition at 5 µM (PBMC [1]) does the source give for `Cc1cc(OCc2cc(C)nn2-c2ccccc2)n(CC(=O)O)n1` here?
**A.** Its inhibition at 5 µM is 10%.

**Q.** What about the Ratio (PBMC [2]) of the same compound?
**A.** The Ratio was 1.1.

**Q.** And the pKa at 10000 µM [3]?
**A.** Its pKa at 10000 µM is 3.4.

**Q.** And the logD at 10000 µM [4]?
**A.** Its logD at 10000 µM is 1.2.

**Q.** What about the pKa at 10000 µM [5] of the same compound?
**A.** The pKa at 10000 µM was 7.3.

**Q.** What about the Ratio (PBMC [6]) of the same compound?
**A.** The Ratio was 1.2.

**Q.** With `Cc1cc(OCc2cc(C)nn2-c2ccccc2)[nH]n1` as the compound, how does the inhibition at 5 µM (PBMC [1]) read?
**A.** Its inhibition at 5 µM is 6%.

**Q.** And the Ratio (PBMC [2])?
**A.** Its Ratio is 1.

**Q.** What about the pKa at 10000 µM [3] of the same compound?
**A.** The pKa at 10000 µM was 12.5.

**Q.** And the logD at 10000 µM [4]?
**A.** Its logD at 10000 µM is 2.9.

**Q.** And the pKa at 10000 µM [5]?
**A.** The pKa at 10000 µM was 2.4.

**Q.** What about the Ratio (PBMC [6]) of the same compound?
**A.** Its Ratio is 1.

**Q.** For `Cc1cc(O)n(Cc2cc(C)nn2-c2ccccc2)n1`, which inhibition at 5 µM (PBMC [1]) is on record?
**A.** Its inhibition at 5 µM is 58%.

**Q.** What about the Ratio (PBMC [2]) of the same compound?
**A.** Its Ratio is 1.2.

**Q.** And the pKa at 10000 µM [3]?
**A.** The pKa at 10000 µM was 8.4.

**Q.** What about the IC50 (PBMC [7]) of the same compound?
**A.** The IC50 was 14 µM.

**Q.** What about the logD at 10000 µM [4] of the same compound?
**A.** Its logD at 10000 µM is 4.3.

**Q.** And the pKa at 10000 µM [5]?
**A.** Its pKa at 10000 µM is 2.3.

**Q.** And the Ratio (PBMC [6])?
**A.** The Ratio was 1.3.

**Q.** What does the source list for `Cc1cc(OCC2CCCN2Cc2ccccc2)n(-c2ccccc2)n1` (stereo unspecified)?
**A.** inhibition at 5 µM (PBMC [1]): 15%; Ratio (PBMC [2]): 1.1; logD at 10000 µM [4]: 4.5; pKa at 10000 µM [5]: 2.4; Ratio (PBMC [6]): 0.9

**Q.** With `Cc1nn(-c2ccccc2)c(S)c1C(=O)c1ccno1` as the compound, how does the IC50 (PBMC [7]) read?
**A.** Its IC50 is 250 µM.
